Experimental data: ChEMBL document CHEMBL1141603, “2-aryloxy-4-alkylaminopyridines: discovery of novel corticotropin-releasing factor 1 antagonists” (J Med Chem, 2008)
≈ marks a conversion by molar mass, not a printed value. Calls of active or inactive are those of the source. No cut-off for these calls is given here.

Legend:
Rattus norvegicus [1] = experiment: Ex vivo displacement of [125I]oCRF from CRF1 receptor in Sprague-Dawley rat pituitary at 3.2 mg/kg, po after 2 hrs by Betaplate scintillation counter; assay type: functional
Outline: (§1)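 Male Sprague–Dawley rats (200–300 g) dosed orally 3.2 mg/kg; killed usually 1 h later, brain and pituitary frozen. Tissue at 25 mg wet wt/mL in PIPES pH 7.0 buffer with MgCl2, EGTA, bacitracin, aprotinin, incubated with 40 pM 125I-oCRF 2 h at room temperature; nonspecific with 1 µM rat/human CRF. Pellets centrifuged, rinsed, filtered, scintillation counted.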

[2] = Intrinsic clearance in human liver microsomes; assay type: ADME, Microsome
Rattus norvegicus [3] = experiment: Ex vivo displacement of [125I]oCRF from CRF1 receptor in Sprague-Dawley rat brain cortex at 3.2 mg/kg, po after 2 hrs by Betaplate scintillation counter; assay type: functional; outline: as §1
[4] = biological target: T1, Corticotropin-releasing factor receptor 1 (Rattus norvegicus, UniProt P35353); experiment: (§2) Displacement of [125I]oCRF from rat CRF1 after 2 hrs by Betaplate scintillation counter
T1 sequence (P35353 whole entry): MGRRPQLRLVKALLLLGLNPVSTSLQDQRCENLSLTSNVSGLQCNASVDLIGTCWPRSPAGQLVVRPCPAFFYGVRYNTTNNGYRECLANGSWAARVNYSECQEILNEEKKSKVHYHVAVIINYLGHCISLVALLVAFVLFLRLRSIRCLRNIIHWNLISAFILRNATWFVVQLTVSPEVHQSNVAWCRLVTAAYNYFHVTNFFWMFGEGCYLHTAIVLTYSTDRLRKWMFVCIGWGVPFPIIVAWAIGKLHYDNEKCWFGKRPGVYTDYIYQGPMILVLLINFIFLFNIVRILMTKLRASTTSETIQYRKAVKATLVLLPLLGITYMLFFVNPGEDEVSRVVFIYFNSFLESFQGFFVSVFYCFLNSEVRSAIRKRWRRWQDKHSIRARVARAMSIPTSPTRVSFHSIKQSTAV

[5] = Tmax in fed Beagle dog at 5.0 mg/kg, po; assay type: ADME, organism-based, Canis lupus familiaris; design: dose 5 mg/kg, route oral; details: in vivo
Outline: (§3)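 Beagles fed one can of wet dog food 1 h before gavage of drug suspended in 0.1% methyl cellulose pH 2. Serum from jugular venipuncture at 0.25–24 h postdose, GC-MS analysis (LLOQ 1.0 ng/mL). Bioavailability = dose-normalized oral AUC(0–∞) over i.v. AUC(0–∞).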

[6] = Volume of distribution at steady state in Beagle dog at 1.0 mg/kg, iv; assay type: ADME, organism-based, Canis lupus familiaris; design: dose 1 mg/kg, route intravenous; details: in vivo, read-out: Vdss
Outline: (§4)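 Four beagles (2 male, 2 female, 8–15 kg), 1.0 mg/kg into cephalic vein; fasted ~21 h predose, fed ~3.5 h postdose. Serum sampled from jugular at 0.083–24 h, assayed by GC-MS (LLOQ 1.0 ng/mL). Noncompartmental: linear trapezoid AUC/AUMC, kel from log-linear terminal slope, t1/2 = 0.693/kel, CL = dose/AUC, VDss = CL·AUMC/AUC, VDγ = CL/kel.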

[7] = Cmax in fed Beagle dog at 5.0 mg/kg, po; assay type: ADME, organism-based, Canis lupus familiaris; design: dose 5 mg/kg, route oral; details: in vivo; outline: as §3
[8] = Half life at terminal elimination phase in Beagle dog at 1.0 mg/kg, iv; assay type: ADME, organism-based, Canis lupus familiaris; design: dose 1 mg/kg, route intravenous; details: in vivo; outline: as §4
[9] = Tmax in fasted Beagle dog at 5.0 mg/kg, po; assay type: ADME, organism-based, Canis lupus familiaris; design: dose 5 mg/kg, route oral; details: in vivo
Outline: (§5)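 Fasted beagles (fasted ~21 h, food ~3.5 h postdose) gavaged with drug suspended in 0.1% methyl cellulose pH 2. Jugular serum taken 0.25–24 h, GC-MS quantitation (LLOQ 1.0 ng/mL). Cmax and Tmax from observed profiles; F = (dose i.v.·AUC p.o.)/(dose p.o.·AUC i.v.), AUC by linear trapezoid with log-linear extrapolation.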

[10] = Oral bioavailability in fed Beagle dog at 5.0 mg/kg; assay type: ADME, organism-based, Canis lupus familiaris; details: in vivo; outline: as §3
[11] = Oral bioavailability in fasted Beagle dog at 5.0 mg/kg; assay type: ADME, organism-based, Canis lupus familiaris; details: in vivo; outline: as §5
[12] = Volume of distribution at terminal elimination phase in Beagle dog at 1.0 mg/kg, iv; assay type: ADME, organism-based, Canis lupus familiaris; design: dose 1 mg/kg, route intravenous; details: in vivo; outline: as §4
[13] = Clearance in Beagle dog at 1.0 mg/kg, iv; assay type: ADME, organism-based, Canis lupus familiaris; design: dose 1 mg/kg, route intravenous; details: in vivo; outline: as §4
[14] = Cmax in fasted Beagle dog at 5.0 mg/kg, po; assay type: ADME, organism-based, Canis lupus familiaris; design: dose 5 mg/kg, route oral; details: in vivo; outline: as §5
[15] = biological target: T2, Corticotropin-releasing factor receptor 1 (Rattus norvegicus) (UniProt P35353); experiment: as §2
T2 sequence (whole entry): T1 sequence (P35353 whole entry)

[16] = Fraction unbound ligand in human serum; assay type: ADME, cell-free
[17] = Solubility at pH 2; assay type: physicochemical; details: buffer
[18] = Solubility at pH 7; assay type: physicochemical; details: buffer
[19] = Dissociation constant, pKa of the compound; assay type: physicochemical
[20] = Metabolic stability in human liver microsomes assessed as half life; assay type: ADME, Microsome
Rattus norvegicus [21] = experiment: Inhibition of CRF-induced exitation of locus coerulus neurons in iv dosed Sprague-Dawley rat; assay type: functional; details: read-out: ID50 (the source's name)
[22] = Tmax in fed Beagle dog at 1.0 mg/kg, po; assay type: ADME, organism-based, Canis lupus familiaris; design: dose 1 mg/kg, route oral; details: in vivo; outline: as §3
Rattus norvegicus [23] = experiment: Inhibition of CRF-induced startle response in Sprague-Dawley rat at 17.8 mg/kg, po; assay type: functional, organism-based; design: dose 17.8 mg/kg
Outline: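 CRF 1 µg given icv to rats to enhance acoustic startle; compound dosed p.o. beforehand, with baseline startle also recorded.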

Rattus norvegicus [24] = experiment: Inhibition of fear-potentiated startle response in Sprague-Dawley rat at 10 mg/kg, po; assay type: functional, organism-based; design: dose 10 mg/kg
[25] = Cmax in fasted Beagle dog at 1.0 mg/kg, po; assay type: ADME, organism-based, Canis lupus familiaris; design: dose 1 mg/kg, route oral; details: in vivo; outline: as §5
[26] = Solubility at pH 2.4; assay type: physicochemical; details: buffer
[27] = Cmax in fed Beagle dog at 1.0 mg/kg, po; assay type: ADME, organism-based, Canis lupus familiaris; design: dose 1 mg/kg, route oral; details: in vivo; outline: as §3
[28] = Oral bioavailability in fed Beagle dog at 1.0 mg/kg; assay type: ADME, organism-based, Canis lupus familiaris; details: in vivo; outline: as §3
[29] = biological target: T3, Corticotropin-releasing factor receptor 2 (Homo sapiens, UniProt Q13324); experiment: Binding affinity for human CRF2 receptor; details: read-out: Ki app
T3 sequence (Q13324 whole entry): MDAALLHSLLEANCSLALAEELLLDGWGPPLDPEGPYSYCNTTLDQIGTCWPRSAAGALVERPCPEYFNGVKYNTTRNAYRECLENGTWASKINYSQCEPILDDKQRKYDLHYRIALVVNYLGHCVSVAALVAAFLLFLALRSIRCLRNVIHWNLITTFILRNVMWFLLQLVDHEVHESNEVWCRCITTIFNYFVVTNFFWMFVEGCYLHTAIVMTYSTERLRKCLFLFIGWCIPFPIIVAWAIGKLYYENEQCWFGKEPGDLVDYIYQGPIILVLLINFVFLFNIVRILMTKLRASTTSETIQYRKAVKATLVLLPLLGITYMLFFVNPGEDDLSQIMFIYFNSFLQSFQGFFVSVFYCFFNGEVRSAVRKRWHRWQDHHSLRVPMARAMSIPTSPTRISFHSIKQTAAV

[30] = biological target: T4, Corticotropin-releasing factor receptor 1 (Homo sapiens, UniProt P34998); experiment: Antagonist activity at human CRF1 receptor assessed as oCRF-stimulated adenylate cyclase activity after 15 mins by liquid scintillation counting; assay type: functional; details: read-out: Ki app
T4 sequence (P34998 whole entry): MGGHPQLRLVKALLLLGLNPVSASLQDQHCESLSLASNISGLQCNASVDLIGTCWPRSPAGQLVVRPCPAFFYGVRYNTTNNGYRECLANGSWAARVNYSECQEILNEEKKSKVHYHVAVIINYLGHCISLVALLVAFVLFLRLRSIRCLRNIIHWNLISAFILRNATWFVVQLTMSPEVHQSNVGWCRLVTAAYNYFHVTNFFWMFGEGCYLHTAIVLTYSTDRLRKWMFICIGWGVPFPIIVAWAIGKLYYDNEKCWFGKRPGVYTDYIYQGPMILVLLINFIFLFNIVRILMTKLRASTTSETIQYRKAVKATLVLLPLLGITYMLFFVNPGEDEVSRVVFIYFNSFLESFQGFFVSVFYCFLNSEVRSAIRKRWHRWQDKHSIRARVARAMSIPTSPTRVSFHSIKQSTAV

Rattus norvegicus [31] = experiment: Inhibition of fear-potentiated startle response in Sprague-Dawley rat at 0.32 to 3.2 mg/kg, po; assay type: functional; design: scale not given: the % may be the effect or the level left; details: dose mg/kg 0.32-3.2
[32] = Oral bioavailability in fasted Beagle dog at 1.0 mg/kg; assay type: ADME, organism-based, Canis lupus familiaris; details: in vivo; outline: as §5
[33] = Tmax in fasted Beagle dog at 1.0 mg/kg, po; assay type: ADME, organism-based, Canis lupus familiaris; design: dose 1 mg/kg, route oral; details: in vivo; outline: as §5
Rattus norvegicus [34] = species: Rattus norvegicus; experiment: Inhibition of CRF-induced […] of HPA axis in Sprague-Dawley rat assessed as increase in ACTH levels by radioimmunoassay; assay type: functional; details: read-out: MED
Outline: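 Oral pretreatment in rats, N = 10 per group, then i.v. CRF 4 µg/kg; plasma ACTH measured. Minimum effective dose versus CRF alone by one-way ANOVA with Dunnett's post hoc test, p < 0.05.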

[35] = biological target: T1, Corticotropin-releasing factor receptor 1; experiment: Antagonist activity at CRF1 receptor in rat cortical membrane assessed as oCRF-stimulated adenylate cyclase activity after 15 mins by liquid scintillation; assay type: functional, cell membranes; details: read-out: Ki app

## CC[C@@H](CO)Nc1cc(C)nc(Oc2c(C)cc(Cl)cc2C)c1C(=O)OC
Rattus norvegicus [1]
  inhibition in vivo at 3.2 mg/kg: 86%
[2]
  microsomal CLint: 47 µL/min/mg
Rattus norvegicus [3]
  inhibition in vivo at 3.2 mg/kg: 111%
[4]
  IC50: 6.4 nM

## CCC(CC)Oc1cc(C)nc(Oc2c(C)cc(C)cc2C)c1C
[5]
  Tmax: 1.9 h
[6]
  Vd: 1.1 L/kg
[7]
  Cmax: 1740 ng/mL
[8]
  half-life: 8.3 h
[9]
  Tmax: 1.5 h
Rattus norvegicus [1]
  inhibition in vivo at 3.2 mg/kg: 72%
[10]
  bioavailability: 37%
Rattus norvegicus [3]
  inhibition in vivo at 3.2 mg/kg: 75%
[4]
  IC50: 6.8 nM
[11]
  bioavailability: 3.6%
[12]
  Vd: 3.1 L/kg
[13]
  clearance: 4.1 mL/min/kg
[14]
  Cmax: 187 ng/mL

## CCC(CC)Oc1cc(C)nc(Nc2c(C)cc(C)cc2C)c1C
[4]
  IC50: 3.7 nM

## CCC(CC)Oc1cc(C)nc(Nc2c(C)cc(C)cc2C)c1C(=O)O
[15]
  Activity: inactive

## CCC(CC)Nc1cc(C)nc(Oc2c(C)cc(Br)cc2C)c1C
Rattus norvegicus [1]
  inhibition in vivo at 3.2 mg/kg: 81%
Rattus norvegicus [3]
  inhibition in vivo at 3.2 mg/kg: 86%
[4]
  IC50: 5.6 nM

## CC[C@@H](CO)Nc1cc(C)nc(Oc2c(C)cc(Cl)cc2C)c1C(=O)NC
Rattus norvegicus [1]
  inhibition in vivo at 3.2 mg/kg: 63%
Rattus norvegicus [3]
  inhibition in vivo at 3.2 mg/kg: 86%
[4]
  IC50: 31 nM
[16]
  fraction unbound: 0.045

## CCC(CC)Oc1cc(C)nc(Oc2c(C)cc(C)cc2C)c1C.CS(=O)(=O)O
[17]
  solubility: 3 µg/mL
[18]
  solubility: 0.2 µg/mL
[19]
  pKa: 3.6

## CCC(CC)Nc1cc(C)nc(Nc2c(C)cc(C)cc2C)c1C
[4]
  IC50: 750 nM
[19]
  pKa: 9.3

## CCC(CC)Nc1cc(C)nc(Oc2c(C)cc(Cl)cc2C)c1C
Rattus norvegicus [1]
  inhibition in vivo at 3.2 mg/kg: 72%
Rattus norvegicus [3]
  inhibition in vivo at 3.2 mg/kg: 79%
[4]
  IC50: 7.2 nM
[20]
  half-life: 0.5 h

## CCC(CC)Nc1cc(C)nc(Oc2c(C)cc(C)cc2C)c1C
Rattus norvegicus [21]
  ED50: < 0.01 mg/kg
[6]
  Vd: 5.3 L/kg
[22]
  Tmax: 2 h
[8]
  half-life: 8.8 h
Rattus norvegicus [23]
  Activity: Active
Rattus norvegicus [1]
  inhibition in vivo at 3.2 mg/kg: 49%
Rattus norvegicus [24]
  Activity: Active
[18]
  solubility: 0.1 µg/mL (≈ 0.000306 mM)
[25]
  Cmax: 46.2 ng/mL
Rattus norvegicus [3]
  inhibition in vivo at 3.2 mg/kg: 81%
[26]
  solubility: 5400 µg/mL (≈ 16.5 mM)
[27]
  Cmax: 131 ng/mL
[4]
  IC50: 5.1 nM
[20]
  half-life: 0.633 h
[28]
  bioavailability: 64%
[29]
  Ki: > 10000 nM
[12]
  Vd: 12 L/kg
[30]
  Ki: 12 nM
Rattus norvegicus [31]
  Activity: 62%
[13]
  clearance: 17 mL/min/kg
[19]
  pKa: 6.9
[32]
  bioavailability: 22%
[33]
  Tmax: 1.8 h
Rattus norvegicus [34]
  minimal effective dose: 10 mg/kg
[35]
  Ki: 12 nM
